In the library only some 1.5% were active in any assay of this set; here they are far more common.
S100A4 MyoIIA: inhibitors of S100A4-myosin IIA peptide binding, primary screen, biochemical, fluorescence polarization, TAMRA-MyoIIA peptide. Protein S100-A4 (Homo sapiens), P26447. inhibition, % at 10.7 µM. actives 0.14% (n = 360,000);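 active = mean inhibition of at least 70% across replicates, with every replicate also reaching that level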
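Test system – S100A4 monomer (human) · Compound – single-point compound testing · Schedule – 5 min incubation before reading · Probe or stimulus – TAMRA-labelled myosin IIA heavy-chain peptide probe, 5 nM · Benchmarks – neutral control DMSO, positive control TFP · Medium – Calcium-containing HEPES buffer, pH 7.2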
RAD52 inh: RAD52 DNA annealing inhibitors, primary screen, biochemical, FRET, single point, set 2; recombinant RAD52 DNA annealing, FRET fluorescence; inhibition, % at 18.7 µM; actives 0.46% (n = 360,000); AID 651710, 2012;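 active = every replicate showing at least 50% inhibition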
AF4-AF9 inh: inhibitors of AF4 peptide binding to AF9, primary screen, biochemical, AlphaScreen, biotin-AF4 peptide, FLAG-AF9, single point; Protein AF-9 (Homo sapiens), P42568; inhibition, % at 10 µM; actives 0.47% (n = 350,000);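 active = every replicate reaching a set inhibition limit, whatever the replicate mean, cut at about 25% in these data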;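 note: 0% = plate neutral control median and 100% = total signal loss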
ERAP1 inh: human ERAP1 aminopeptidase inhibitors, primary screen, biochemical, single point, plate reader; actives 0.15% (n = 340,000); inhibition, % at 10.7 µM; Endoplasmic reticulum aminopeptidase 1 (Homo sapiens), Q9NZ08; recombinant ERAP1, Leu-AMC fluorescence, 60 min; AID 652197, 2013;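 active = mean replicate inhibition of at least 30%, or all replicates individually reaching that 30% level; inactive = mean below 30% and not every replicate reaching it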;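 note: 0% = neutral control wells and 100% = L-leucinethiol positive control wells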
INS-1E GSIS act: GLuc luminescence reporter in INS-1E cells, primary screen for activators of glucose-dependent secretion of insulin; AID 743287, 2014; activation, % at 16.6 µM; actives 0.61% (n = 370,000); INS-1E GLuc reporter insulin secretion, 2-3 h;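 active = lowest replicate activation of at least 40%, so every replicate reaches that level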;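 note: 0% = median of neutral control wells and 100% = median of IBMX positive control wells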
Numbers without * were called inactive; . = no result given.

SMILES	S100A4 MyoIIA	RAD52 inh	AF4-AF9 inh	ERAP1 inh	INS-1E GSIS act
Cn1cc(C(=O)NCC(=O)Nc2ccccc2Br)cn1	-11	-5	1	-2	41*
O=C1CC(NS(=O)(=O)c2cccs2)CN1c1cccc(F)c1 (stereo not given)	9	-7	-1	4	46*
COc1ccc(-c2n(CC(=O)OC3CC(C)CCC3C(C)C)c3ccccc3[n+]2C)cc1 (stereo not given)	4	-12	-2	1	0
CS(=O)(=O)N(CC(=O)N1CCOCC1)c1cccc(Cl)c1	-2	-9	0	34*	.
COc1cc(NC(=O)c2c(-c3ccccc3Cl)noc2C)c2ncccc2c1	11	0	8	3	51*
C[C@@H]1CN([C@@H](C)CO)C(=O)c2cc(NC(=O)c3ccncc3)ccc2O[C@@H](C)CCCCO[C@@H]1CN(C)Cc1ccc(C(=O)O)cc1	-45	59*	-3	3	4
Cc1ccc(NC(=O)Nc2nnc(CSCCOc3ccc(Cl)cc3)s2)cc1	-1	-11	-6	4	.
CC(=O)N1C[C@@H]2C(c3ccc(Br)cc3)[C@H](C1)N2Cc1ccc(F)cc1 (stereo not given in full)	.	.	.	.	2
Cc1cccc(-c2ccc(C3[C@@H]4CN(Cc5cccc(F)c5)C[C@H]3N4)cc2)c1 (stereo not given in full)	.	.	.	.	70*
CCN(Cc1nc2cc(Cl)ccc2c(=O)[nH]1)C(=O)c1nn(C)c(=O)c2ccccc12	-12	-29	0	63*	5
CCCCCCCCCCn1c2c(c(=N)c3c1CCC3)CCC2	.	.	.	.	339*
COc1ccc2c3c([nH]c2c1)[C@@H](CO)N(C(=O)c1ccccc1)CC31CN(C)C1	-18	-7	1	-3	10
C[C@@H]1CN([C@@H](C)CO)C(=O)c2cccc(NC(=O)C3CCCCC3)c2O[C@H]1CN(C)S(=O)(=O)c1ccc(F)cc1	0	14	-2	0	5
CCCNC(=O)Nc1ccc2c(c1)C(=O)N(C)C[C@H](OC)[C@@H](C)CN(Cc1cncnc1)[C@H](C)CO2	-2	3	-1	-1	-4
Cc1cccc(S(=O)(=O)N2C[C@@H]3N[C@H](C2)C3c2ccc(-c3ccccc3C)cc2)c1 (stereo not given in full)	.	.	.	.	35
Cc1ccccc1S(=O)(=O)N1C[C@H](O)COC[C@H]2O[C@H](CC(=O)N3CCN(C)CC3)CC[C@@H]21	-3	3	-2	0	12
COc1ccc(C(=O)/C(C#N)=N/Nc2ccccc2[N+](=O)[O-])cc1	5	-9	-2	-3	62*
CCCC(=O)N1CC2(CCN(C(=O)NC(C)C)CC2)c2c(n(C)c3cc(OC)ccc23)[C@@H]1CO	.	.	.	.	16
O=C(Nc1cccc(S(=O)(=O)C(F)(F)F)c1)[C@H]1C[C@H](O)[C@@H](CO)O1	4	-32	-5	-2	8
O=C(Nc1ccc(F)cc1)N[C@@H]1C=C[C@H](CC(=O)N2CCCCC2)O[C@@H]1CO	28	13	-2	-2	5
CC1NC(=O)NC1CCCCCC(=O)NCCc1ccccc1 (stereo not given)	1	-22	77*	-3	-14
O=C(C[C@@H]1CC[C@@H]2[C@H](COC[C@@H](O)CN2Cc2nccs2)O1)NCc1ccc(Oc2ccccc2)cc1	-2	0	0	3	-18
Cc1ccc2c(C)c(C(=O)N(Cc3ccc(N(C)C)cc3)C3CCS(=O)(=O)C3)oc2c1 (stereo not given)	0	-11	38*	7	.
C#Cc1ccc([C@H]2C=C(C(=O)NC3CC3)O[C@@H](OCc3ccc(CO)cc3)C2)cc1	2	0	-4	2	.
COc1ccc(OC)c(NC(=O)Nc2nc(C(N)C(C)C)cs2)c1 (stereo not given)	-6	-13	20	-2	-10
COc1ccc(C#Cc2ccc3c(c2)[C@]2(C(=O)N3)[C@H](c3ccc(OCCO)cc3)N3[C@H](c4ccccc4)[C@H](c4ccccc4)OC(=O)[C@H]3[C@@H]2C(=O)NC[C@H](O)c2ccccc2)cc1	-4	2	-1	-5	.
Cc1csc(NC(=O)CCSCCc2ccccn2)n1	-14	1	42*	-2	0
CCCNc1c(NS(=O)(=O)c2cccc(C#N)c2)c(=O)oc2ccccc12	11	-10	8	-2	56*
O=C(Nc1ccc(F)cc1)N1CCCCN2[C@H](CO)[C@H](c3ccc(C#Cc4ccccn4)cc3)[C@H]2C1	87*	-18	5	3	-19
C[C@H]1CC=CC[C@H](c2ccccc2)NC(=O)[C@H](C)N(C)C(=O)c2ccccc2O1 (mixture of isomers)	.	.	.	.	-3

Screens as filed in PubChem BioAssay.
